Laboratory results reported in ChEMBL document CHEMBL2203222, “Mannich bases of scutellarein as thrombin-inhibitors: design, synthesis, biological activity and solubility” (Bioorg Med Chem, 2012).
Values after ≈ are worked out from the molar mass of the structure shown.

Legend:
[1] = Absolute bioavailability in po dosed Beagle dog; format: ADME, organism-based, Canis lupus familiaris; details: in vivo
[2] = system: Plasma; experiment: Antithrombin activity in New Zealand white rabbit plasma assessed as prothrombin time at 25 uM by coagulometer; format: functional, Oryctolagus cuniculus
[3] = system: Plasma; experiment: Antithrombin activity in New Zealand white rabbit plasma assessed as thrombin time at 25 uM by coagulometer; format: functional, Oryctolagus cuniculus
[4] = system: Plasma; experiment: Antithrombin activity in New Zealand white rabbit plasma assessed as fibrinogen content at 25 uM by coagulometer; format: functional, Oryctolagus cuniculus
[5] = Solubility of the compound in water by UV-visible spectrophotometry; format: physicochemical
[6] = system: Radical scavenging activity; experiment: Antioxidant activity assessed as inhibition of DPPH radical by spectrophotometric analysis […]; format: functional
In short: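 Sample in DMSO mixed with an equal volume of 0.2 mM ethanolic DPPH. Test compounds spanned […], alongside reference antioxidants and a DMSO control. Reaction ran 30 min at 25 °C, then absorbance was read at 517 nm on a microplate reader. Scavenging % = (1 − A_test/A_control) × 100, with A_control taken from DMSO alone.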

[7] = system: Plasma; experiment: Antithrombin activity in New Zealand white rabbit plasma assessed as activated partial thromboplastin time at 25 uM by coagulometer; format: functional, Oryctolagus cuniculus
[8] = Solubility of the compound in water by UV-visible spectrophotometry relative to scutellarein; format: physicochemical

SMILES | solubility [5] [µM] | fold change (FC) [8] | bioavailability [1] [%] | PT [2] [s] | TT [3] [s] | Activity [4] [g/L] | IC50 [6] [µM] | APTT [7] [s]
O=C(O)[C@H]1O[C@@H](Oc2cc3oc(-c4ccc(O)cc4)cc(=O)c3c(O)c2O)[C@H](O)[C@@H](O)[C@@H]1O [SCUTELLARIN] |  |  | 0.4 |  |  |  |  | 
CCN(CC)Cc1c(O)c(O)c(O)c2c(=O)cc(-c3ccc(O)cc3)oc12 | 7.71 (≈ 2.86 µg/mL) | 1.11 |  | 7.55 | 12.63 | 5.36 | 25 | 34.62
O=c1cc(-c2ccc(O)cc2)oc2cc(O)c(O)c(O)c12 [SCUTELLAREIN] | 6.95 (≈ 1.99 µg/mL) |  |  | 7.34 | 10.25 | 5.96 | 24 | 33.36
CC(C)N(Cc1c(O)c(O)c(O)c2c(=O)cc(-c3ccc(O)cc3)oc12)C(C)C | 7.97 (≈ 3.18 µg/mL) | 1.15 |  | 7.47 | 11.75 | 5.54 | 30.1 | 34.52
CN(C)Cc1c(O)c(O)c(O)c2c(=O)cc(-c3ccc(O)cc3)oc12 | 8.58 (≈ 2.95 µg/mL) | 1.23 |  | 7.45 | 12.58 | 5.56 | 26.5 | 34.23

Now from value to compound, other results behind:

solubility [5] [µM] | fold change (FC) [8] | SMILES | bioavailability [1] [%] | PT [2] [s] | TT [3] [s] | Activity [4] [g/L] | IC50 [6] [µM] | APTT [7] [s]
7.07 (≈ 2.92 µg/mL) | 1.02 | CCN1CCN(Cc2c(O)c(O)c(O)c3c(=O)cc(-c4ccc(O)cc4)oc23)CC1 |  | 7.41 | 14.13 | 5.54 | 32.4 | 35.15
9.11 (≈ 4.01 µg/mL) | 1.31 | CCCCN1CCN(Cc2c(O)c(O)c(O)c3c(=O)cc(-c4ccc(O)cc4)oc23)CC1 |  | 7.4 | 13.45 | 5.56 | 32.7 | 35.01
11.6 (≈ 4.48 µg/mL) | 1.67 | O=c1cc(-c2ccc(O)cc2)oc2c(CN3CCOCC3)c(O)c(O)c(O)c12 |  | 7.84 | 14.48 | 5.26 | 30.9 | 35.48
7.28 (≈ 2.9 µg/mL) | 1.05 | CN1CCN(Cc2c(O)c(O)c(O)c3c(=O)cc(-c4ccc(O)cc4)oc23)CC1 |  | 7.71 | 14.4 | 5.46 | 32.5 | 35.42
